Laboratory results: publication PMC4361317 (Nuclear medicine and biology, 2014)
Entries after “also recorded” stand apart in the source; their conditions may differ. Where a SMILES comes first, the peptide text is derived from it. Bridges are numbered along the chain shown (N, C = ends). [ ]: non-standard residue; d: D form. Aoc = NCCCCCCCC(=O)O

Assays:
MC1 receptor = MC1 receptor (Homo sapiens, UniProt Q01726); experiment: In vitro competitive binding, MC1 receptor, M21 human melanoma cells, ^125I-
Procedure, shortened: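 Intact M21 cells (1.5×10^5/well) were incubated for 2 h at 37 °C with ~30,000 cpm 125I-(Tyr2)-NDP-MSH plus 10−12 to 10−5 M test compound. Medium was MEM with 25 mM HEPES pH 7.4, 0.2% BSA and 0.3 mM 1,10-phenanthroline. Cells were rinsed twice with ice-cold 0.2% BSA/0.01 M PBS pH 7.4, lysed in 1 N NaOH for 5 min and gamma counted. Triplicate; IC50 calculated.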

αvβ3 integrin receptor = αvβ3 integrin receptor (Homo sapiens, UniProt P05106+P06756); assay type: binding
Procedure, shortened: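 M21 cells (1×10^5/well) were placed on 0.65 µm filter plates and incubated for 2 h at 25 °C with ~30,000 cpm 125I-echistatin and 10−11 to 10−4 M test compound. The binding medium was HEPES-buffered MEM pH 7.4 with BSA and phenanthroline. Bound and free ligand were separated by vacuum filtration with two ice-cold BSA/PBS pH 7.4 rinses, and the PVDF filters were gamma counted. Triplicate; IC50 calculated.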

[1] = system: M21 human melanoma-xenografted nude mice; conditions: mouse, in vivo; cited from earlier work

Compound	IC50 (MC1 receptor) [µM]	MC1 receptor binding affinity, compared with RGD-PEG2-(Arg^11)CCMSH (MC1 receptor; M21 cells)	IC50 (αvβ3 integrin receptor) [µM]	binding affinity for αvβ3 integrin receptor (in words) (αvβ3 integrin receptor; M21 cells)	αvβ3 integrin receptor binding affinity, compared with RGD-PEG2-(Arg^11)CCMSH (αvβ3 integrin receptor; M21 cells)	melanoma uptake relative to ^99mTc-RAD-Lys-(Arg^11)CCMSH [1] [times]	melanoma uptake relative to ^99mTc-RGD-Lys-(Arg^11)CCMSHscramble [1] [times]
CC(C)[C@H](NC(=O)[C@@H]1CCCN1C(=O)[C@H](CCCNC(=N)N)NC(=O)[C@H](CS)NC(=O)[C@H](Cc1c[nH]c2ccccc12)NC(=O)[C@H](CCCNC(=N)N)NC(=O)[C@@H](Cc1ccccc1)NC(=O)[C@H](Cc1c[nH]cn1)NC(=O)[C@H](CCC(=O)O)NC(=O)[C@H](CS)NC(=O)[C@H](CS)NC(=O)CCCCCCCNC(=O)[C@@H]1CC(=O)N[C@@H](CCCNC(=N)N)C(=O)NCC(=O)N[C@@H](CC(=O)O)C(=O)N[C@H](Cc2ccc(O)cc2)C(=O)N1)C(N)=O [RGD-Aoc-(Arg^11)CCMSH] (RGD[dY]D[Aoc]CCEH[dF]RWCRPV-NH2; lactam N-5)	0.0015 ± 0.0002	stronger receptor binding affinity; also recorded: slightly stronger binding affinities	1.13 ± 0.026	low micromolar range	stronger receptor binding affinity; also recorded: slightly stronger binding affinities	–	–
cyclic(Arg-Gly-Asp-DTyr-Asp)-Lys-(^99mTc-[Cys^3,4,10, D-Phe^7, Arg^11]α-MSH3–13) (bicyclic or more) [^99mTc-RGD-Lys-(Arg^11)CCMSH]	–	–	–	–	–	2.5	2.2
